Assay outcomes as filed in PubChem BioAssay.
DNMT1 block: blocks human DNA methyltransferase DNMT1; P26358; DNMT1 molecular beacon, Hinp1I cleavage, fluorescence; inhibition (reported as % activation of signal), % at 10 µM; actives 0.83% (n = 360,000); in the data active means inhibition above about 50%
Scp1 inh: Scp-1 (human) phosphatase inhibition | Q9GZU7 | Recombinant Scp1, phosphopeptide, malachite green phosphate absorbance | inhibition, % at 20 µM | actives 0.88% (n = 340,000) | AID 493091;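 active means inhibition above about 50% at 20 µM, limit read from the data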;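 further: plate controls were DMSO wells with enzyme for no effect and wells lacking enzyme for full effect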
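assay system = SCP-1 phosphatase catalytic domain, residues 76-261 | buffer or medium = 50 mM Tris acetate pH 5.5, 0.005% Tween-20, 10 mM MgCl2 | incubation = enzyme reaction 45 min at room temperature, colour 5 min, stabilisation 30 min | signal = Phosphate-binding colour reagent, absorbance read at 630 nm | measure = % inhibition at 20 µM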
LMPTP inh: LMPTP (human) inhibition; recombinant LMPTP-A, OMFP fluorogenic substrate, fluorescence intensity; inhibition, % at 20 µM; P24666; actives 0.22% (n = 360,000); AID 651560;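 active means compounds that cut the enzyme signal by at least half of the control window in the single-dose screen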;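 further: plate controls were DMSO wells with enzyme plus substrate for no effect and substrate without enzyme for full effect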
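Test system: LMPTP-A phosphatase enzyme; input: 0.625 nM LMPTP-A final; reagent: OMFP substrate, 400 µM final; compound dosing: 20 µM single dose, 3% DMSO; incubation: 50 min dark incubation at room temperature; measured by: endpoint fluorescence intensity from OMFP dephosphorylation; measure: % inhibition relative to no-enzyme and uninhibited control wells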
HKDC1 inhibitor: inhibitors of human hexokinase HKDC1. Q2TB90. recombinant HKDC1, G6PDH/diaphorase resazurin coupled fluorescence. inhibition, % at 20 µM. actives 0.16% (n = 340,000);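 active means inhibition above about 35% when tested at 20 µM, limit read from the data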;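 further: plate controls were DMSO wells with enzyme for no effect and DMSO wells lacking enzyme for full effect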
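Test system: recombinant HKDC1 (HK5) hexokinase enzyme, produced in-house / Doses: 20 µM test compound, 1% DMSO / Timing: 90 min, room temperature / Detection: G6PDH/diaphorase-coupled fluorescence, 1 mM NADP, 100 µM resazurin, 525/613 nm / Control set: DMSO wells with and without enzyme mix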
SUMO1-SIM PPI: alters human SUMO1 binding to SIM partners; inhibition, % at 20 µM; SUMO1 binding to a labelled peptide, TR-FRET, 1 h; actives 0.33% (n = 360,000); in the data active means inhibition above about 37%
Target sequence (P63165 whole entry, looked up): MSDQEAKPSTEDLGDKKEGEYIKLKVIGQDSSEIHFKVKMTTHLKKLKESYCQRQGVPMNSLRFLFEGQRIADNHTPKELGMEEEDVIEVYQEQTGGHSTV
STEP inh: inhibitors of human striatal-enriched phosphatase STEP | recombinant STEP, OMFP fluorogenic substrate, fluorescence | inhibition, % at 20 µM | actives 0.25% (n = 360,000) | AID 588621;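 active means inhibition at 20 µM, scaled per plate between control wells, above about 37%, limit read from the data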;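 further: 0% = DMSO with enzyme and substrate and 100% = substrate only without enzyme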
Target sequence (P54829 whole entry, looked up): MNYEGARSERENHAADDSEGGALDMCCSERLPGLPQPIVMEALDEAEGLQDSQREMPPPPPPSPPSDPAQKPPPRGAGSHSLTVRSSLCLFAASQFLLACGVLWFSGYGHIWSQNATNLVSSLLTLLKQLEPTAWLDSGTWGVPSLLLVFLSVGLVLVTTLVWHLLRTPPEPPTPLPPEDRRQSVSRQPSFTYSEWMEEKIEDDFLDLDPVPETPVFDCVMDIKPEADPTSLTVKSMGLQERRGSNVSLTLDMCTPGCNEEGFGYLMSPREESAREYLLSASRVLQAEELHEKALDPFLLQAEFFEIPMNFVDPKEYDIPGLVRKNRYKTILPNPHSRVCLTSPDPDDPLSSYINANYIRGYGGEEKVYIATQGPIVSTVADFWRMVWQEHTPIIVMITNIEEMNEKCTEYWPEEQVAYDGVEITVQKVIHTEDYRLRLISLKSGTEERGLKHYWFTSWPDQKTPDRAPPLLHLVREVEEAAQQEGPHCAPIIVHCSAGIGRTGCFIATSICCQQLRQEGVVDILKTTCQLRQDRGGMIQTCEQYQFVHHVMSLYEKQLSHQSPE
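Material: STEP (striatal-enriched tyrosine phosphatase) enzyme, cell-free | Medium: 50 mM Bis-Tris pH 6.0 with 2.5 mM DTT and 0.005% Tween 20 | Read-out: Percent inhibition scaled to no-enzyme and uninhibited-enzyme controls, plate-pattern corrected | Signal: Fluorescence read at 480 nm ex / 540 nm em | Times: 20 min reaction, room temperature, in the dark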
STEP inh conf: STEP (human) phosphatase inhibition, single concentration confirmation; actives 32% (n = 520); inhibition, % at 20 µM; shares compounds with STEP inh; AID 623866; recombinant STEP, OMFP fluorogenic substrate, fluorescence; call rule not given here;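 further: 0% = enzyme with substrate plus DMSO and 100% = substrate without enzyme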
Numbers without * were called inactive; . = not tested or not shown. The list is not random: actives were taken first. Their share in the collection is about 1.8%.

SMILES	DNMT1 block	Scp1 inh	LMPTP inh	HKDC1 inhibitor	SUMO1-SIM PPI	STEP inh	STEP inh conf
O=C(CCN1CCCCO1)N1CCCC(Nc2cccc(F)c2)C1 (centres undefined)	3	-2	0	-3	6	-1	.
COCCn1c(SCC(=O)Nc2ccc3[nH]c(=O)[nH]c3c2)nc2ccccc2c1=O	2	-16	-2	0	6	38*	3
CN(Cc1ccc(Cl)c(Cl)c1)C(C(=O)NCc1ccccc1)c1ccc(C(F)(F)F)cc1 (centres undefined)	.	.	6	.	-2	.	.
CC1CCN(c2c([N+](=O)[O-])c(=O)oc3ccccc23)CC1	1	-8	-1	-9	0	53*	1
S=C(NCCc1ccccc1)Nc1c(Cl)cccc1Cl	1	17	1	-3	-4	96*	51*
O=C(CC(=O)c1cccc([N+](=O)[O-])c1)Nc1ccccc1Cl	-4	-7	-2	-12	-12	120*	0
Oc1ccc2ccccc2c1-c1sc(Nc2ccccc2)n[n+]1-c1ccc(F)cc1	34	0	2	11	-23	-8	.
Cc1ccc(NC(=S)N(CCN(C)C)Cc2cccs2)c(C)c1	1	-9	-2	-1	0	72*	42*
Cc1ccccc1NS(=O)(=O)c1ccc(C2CNC(=O)C2)cc1 (centres undefined)	2	1	-2	-7	0	-2	.
COc1cc(Cl)ccc1NC(=S)N(CCCN1CCOCC1)Cc1cn(C)c2ccccc12	-9	-6	-1	-7	3	91*	49*
O=C(Nc1cccc(Cl)c1)Nc1ccc2c(c1)C(=O)OC2	15	-5	0	-6	-2	112*	11
CCN(c1ccccc1)S(=O)(=O)c1cc(NC(=O)C2CC2)ccc1Cl	-2	-11	2	-4	1	0	.
CCCCC[C@@H](C)N1C[C@H](COCc2ccccc2)Oc2cc(N3CC[C@H](O)C3)ccc2S1(=O)=O	.	.	4	.	2	.	.
Cc1cccc(NS(=O)(=O)c2ccc3c(c2)NC(=O)CC(=O)N3)c1	1	3	-1	-5	1	0	.
O=C(NCCCn1ccnc1)C(Cc1ccccc1)N1C(=O)c2ccccc2C1=O (centres undefined)	1	0	-1	-1	-7	48*	36*
CCN(CCO)c1nc(SC)nc2c1sc1nc(-c3ccco3)c3c(c12)CCC3	-3	-14	0	-10	0	26	.
COc1ccc(CCN(C)C(=O)CN2C(=O)NC3(CCCc4ccccc43)C2=O)cc1OC (centres undefined)	3	-4	1	4	-3	-1	.
O=C(Oc1ccc(/C=N/NC(=O)c2ccccn2)cc1)c1ccc(Br)cc1	26	-6	55*	-6	-1	55*	1
Cc1ccc(-c2nc3ncccc3o2)cc1NC(=O)CC(C)C	2	3	13	-7	3	85*	9.9*
O=C(Nc1ccc(O)cc1)c1ccc2c(c1)C(=O)N(Cc1ccco1)C2=O	15	0	0	-8	-2	3	.
Cc1cc(/C=C2\SC(=O)NC2=O)c(C)n1-c1ccc(N(C)C)cc1	1	4	-1	-4	-4	-1	.
CN(C)CCN1CCN(C2CN(Cc3ccc([N+](=O)[O-])cc3)S(=O)(=O)C2)CC1 (centres undefined)	19	.	45	.	-28	7	.
S=C1NC[C@H](Cc2ccccc2)N1CC1CCN(CCCC2CCCC2)CC1	5	16	2	-7	-2	43*	15
COC(=O)c1ccc(NC(=O)c2cn(-c3cccc(C)n3)cn2)cc1	-21	-2	-3	-4	4	-8	.
CNC(=S)Nc1ccccc1-c1ccccc1	11	-4	-2	2	1	41*	6
SMILES	DNMT1 block	Scp1 inh	LMPTP inh	HKDC1 inhibitor	SUMO1-SIM PPI	STEP inh	STEP inh conf
Cc1cc([N+](=O)[O-])c(C)cc1-c1ccc(/C=N/n2cnnc2)o1	2	46	9	-3	-13	50*	-1
COc1cc(C(=O)NNC(=O)C2CC=CCC2C(=O)O)cc(OC)c1OC (centres undefined)	2	-5	1	-3	3	119*	10
CC(C)Cn1cc(-c2cccc3nccn23)cn1	6	.	1	.	-10	-1	.
COC(=O)c1c(NC(=O)Cc2ccccc2)sc2c1CC(C)(C)NC2(C)C	1	0	-1	1	1	51*	20
NC(=O)C1(N2CCCCC2)CCN(C(=S)Nc2ccc(S(N)(=O)=O)cc2)CC1	-3	-4	-1	-6	-2	92*	63*
CCOc1cc(C(=O)NCCC(=O)N2CCC3(CC2)NCCc2[nH]cnc23)cc(OCC)c1OCC	0	-6	-2	-4	4	45*	3
O=c1[nH][nH]c2c1[C@H](CCc1cccc(Cl)c1)O[C@H](CCc1ccccc1)C2	.	.	2	.	1	.	.
COCCNC(=O)C1(C)Cc2c(-c3ccc4c(c3)OCO4)ccnc2O1 (centres undefined)	0	.	-1	.	4	0	.
O=C(Nc1nc(-c2ccc3c(c2)Cc2ccccc2-3)cs1)c1ccccc1	26	-2	-1	-3	-7	47*	2
CCOC(=O)N1CCC(N(CCN(C)C)C(=S)Nc2cc(Cl)ccc2C)CC1	-1	-13	-10	1	3	65*	36*
Fc1ccc(C2=Nc3cccc4cccc(c34)N2)cc1	4	-2	-1	7	-3	13	.
C[C@@H](C(=O)OCC(=O)c1ccc(F)c(F)c1)N1C(=O)C2CCCCC2C1=O (some centres undefined)	-3	-3	-1	-4	-1	3	.
O=c1cc(-c2ccccc2Cl)oc2cccc(O)c12	7	9	48	-8	0	4	.
COc1ccc(Cl)cc1NC(=S)N(CCCN1CCOCC1)Cc1cn(C)c2ccccc12	-9	-2	-4	-4	3	94*	48*
Cc1cc(C2=CC(=O)C[C@H](c3ccc(F)cc3)C2)ccc1F	-1	.	4	.	-5	3	.
Cc1ccccc1C(=O)NCCCCc1ccccc1	3	-8	1	-2	1	46*	7
COCc1cccc(-c2csc(C(C)(NC(C)=O)c3ccccc3)n2)c1 (centres undefined)	3	.	-1	.	-2	-1	.
COC(=O)[C@]12CCCCC=C1N(CCC1=CCCCC1)C(=O)[C@H](CC(=O)NCc1ccccc1)C2	.	.	3	.	2	.	.
